# Measurements: ChEMBL document CHEMBL1123950, “N-(Retinoyl)amino acids. Synthesis and chemopreventive activity in vitro” (1988)
# Experiments:
# Cricetinae gen. sp. [1] = experiment: Cultures with marked degree of squamous metaplasia at a concentration of 10e-10 M; assay type: functional, Cricetulus griseus
# In short: (§1)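 Tracheas from 29-31-day-old hamsters fed a vitamin A free diet; cultured in serum-free CMRL 1066 (insulin 1.0 μg/mL, hydrocortisone hemisuccinate 0.1 μg/mL, glutamine 2 mM, Garamycin 50 μg/mL), 50% O2/45% N2/5% CO2, rocked, 36 °C. Retinoid-free 3 days, then retinoid in DMSO (final 0.1%) for 7 days; medium and gas changed three times. Formalin-fixed day 10; squamous metaplasia graded: mild 2-10%, marked 10-40%, severe >40%.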
# Cricetinae gen. sp. [2] = experiment: Cultures with marked degree of squamous metaplasia at a concentration of 10e-11 M; assay type: functional, Cricetulus griseus; in short: as §1
# Cricetinae gen. sp. [3] = experiment: Cultures with marked degree of squamous metaplasia at a concentration of 10e-8 M; assay type: functional, Cricetulus griseus; in short: as §1
# Cricetinae gen. sp. [4] = experiment: Cultures with marked degree of squamous metaplasia at a concentration of 10e-9 M; assay type: functional, Cricetulus griseus; in short: as §1
# Cricetinae gen. sp. [5] = experiment: Cultures with mild degree of squamous metaplasia at a concentration of 10e-10 M; assay type: functional, Cricetulus griseus; in short: as §1
# Cricetinae gen. sp. [6] = experiment: Cultures with mild degree of squamous metaplasia at a concentration of 10e-11 M; assay type: functional, Cricetulus griseus; in short: as §1
# Cricetinae gen. sp. [7] = experiment: Cultures with severe degree of squamous metaplasia at a concentration of 10e-9 M; assay type: functional, Cricetulus griseus
# In short: (§2)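 Tracheas from 29-31-day-old hamsters kept on a vitamin A free diet, cultured in serum-free CMRL 1066 (insulin 1.0 μg/mL, hydrocortisone hemisuccinate 0.1 μg/mL, glutamine 2 mM, Garamycin 50 μg/mL), 50% O2/45% N2/5% CO2, rocked at 36 °C. Retinoid-free for 3 days, then retinoid in DMSO (0.1% final) for 7 days. Fixed in formalin; squamous metaplasia graded mild 2-10%, marked 10-40%, severe >40%.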
# Cricetinae gen. sp. [8] = experiment: Cultures with mild degree of squamous metaplasia at a concentration of 10e-8 M; assay type: functional, Cricetulus griseus; in short: as §1
# Cricetinae gen. sp. [9] = experiment: Cultures with mild degree of squamous metaplasia at a concentration of 10e-9 M; assay type: functional, Cricetulus griseus; in short: as §1
# Cricetinae gen. sp. [10] = experiment: Cultures with minimal degree of squamous metaplasia at a concentration of 10e-10 M; assay type: functional, Cricetulus griseus; in short: as §1
# Cricetinae gen. sp. [11] = experiment: Cultures with minimal degree of squamous metaplasia at a concentration of 10e-8 M; assay type: functional, Cricetulus griseus; in short: as §1
# Cricetinae gen. sp. [12] = experiment: Cultures with minimal degree of squamous metaplasia at a concentration of 10e-9 M; assay type: functional, Cricetulus griseus; in short: as §1
# Cricetinae gen. sp. [13] = experiment: Cultures with no evidence of squamous metaplasia at a concentration of 10e-10 M; assay type: functional, Cricetulus griseus; in short: as §1
# Cricetinae gen. sp. [14] = experiment: Cultures with no evidence of squamous metaplasia at a concentration of 10e-11 M; assay type: functional, Cricetulus griseus; in short: as §1
# Cricetinae gen. sp. [15] = experiment: Cultures with no evidence of squamous metaplasia at a concentration of 10e-8 M; assay type: functional, Cricetulus griseus; in short: as §1
# Cricetinae gen. sp. [16] = experiment: Cultures with no evidence of squamous metaplasia at a concentration of 10e-9 M; assay type: functional, Cricetulus griseus; in short: as §1
# Cricetinae gen. sp. [17] = experiment: Cultures with severe degree of squamous metaplasia at a concentration of 10e-10 M; assay type: functional, Cricetulus griseus; in short: as §2
# Cricetinae gen. sp. [18] = experiment: Cultures with severe degree of squamous metaplasia at a concentration of 10e-11 M; assay type: functional, Cricetulus griseus; in short: as §2
# Cricetinae gen. sp. [19] = experiment: Cultures with severe degree of squamous metaplasia at a concentration of 10e-8 M; assay type: functional, Cricetulus griseus; in short: as §2
# Cricetinae gen. sp. [20] = experiment: Reversal of keratinization in vitamin A deficient hamster trachea culture at a concentration of 10e-8 M; assay type: functional, Cricetulus griseus; conditions: read-out: ED50 (the source's name); in short: as §2
# Cricetinae gen. sp. [21] = experiment: Cultures with minimal degree of squamous metaplasia at a concentration of 10e-11 M; assay type: functional, Cricetulus griseus; in short: as §1
# HEp-2 [22] = experiment: Viability of human epidermoid carcinoma cells (H.Ep-2) at a conc 10 ug/mL; assay type: functional
# In short: (§3)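 Human epidermoid carcinoma H.Ep.-2 cells, clone-colony viability assay with retinoid at 1-40 μg/mL; incubated 37 °C for 12 days, stained, colonies counted. % of control = 100 × treated colonies/control colonies.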
# HEp-2 [23] = experiment: Viability of human epidermoid carcinoma cells (H.Ep-2) at a conc 1 ug/mL; assay type: functional; in short: as §3
# HEp-2 [24] = experiment: Viability of human epidermoid carcinoma cells (H.Ep-2) at a conc 40 ug/mL; assay type: functional; in short: as §3
# HEp-2 [25] = experiment: Viability of human epidermoid carcinoma cells (H.Ep-2) at a conc 20 ug/mL; assay type: functional; in short: as §3
# L1210 [26] = experiment: Inhibition of proliferation of L1210 cells in culture at a conc 10 ug/mL; assay type: functional, Mus musculus; parameters: scale not given: the % may be the effect or the level left
# In short: (§4)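 L1210 suspension of about 10⁵ cells treated with retinoid at 1-40 μg/mL, 37 °C for 48 h; cells counted at 0 and 48 h, three cultures averaged per concentration. % of control = 100 × (treated 48 h − 0 h count)/(control 48 h − 0 h count).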
# L1210 [27] = experiment: Inhibition of proliferation of L1210 cells in culture at a conc 1 ug/mL; assay type: functional, Mus musculus; parameters: scale not given: the % may be the effect or the level left; in short: as §4
# L1210 [28] = experiment: Inhibition of proliferation of L1210 cells in culture at a conc 20 ug/mL; assay type: functional, Mus musculus; parameters: scale not given: the % may be the effect or the level left; in short: as §4
# Cricetinae gen. sp. [29] = experiment: Reversal of keratinization in vitamin A deficient hamster trachea culture; assay type: functional, Cricetulus griseus; conditions: read-out: ED50 (the source's name); in short: as §2
compound,measurement,setting,value
CC1=C(/C=C/C(C)=C/C=C/C(C)=C/C(=O)NC(Cc2ccccc2)C(=O)O)C(C)(C)CCC1 (stereo unspecified),Culture,Cricetinae gen. sp. [1],14%
same,Culture,Cricetinae gen. sp. [2],72%
same,Culture,Cricetinae gen. sp. [3],0%
same,Culture,Cricetinae gen. sp. [4],43%
same,Culture,Cricetinae gen. sp. [5],29%
same,Culture,Cricetinae gen. sp. [6],14%
same,Culture,Cricetinae gen. sp. [7],0%
same,Culture,Cricetinae gen. sp. [8],29%
same,Culture,Cricetinae gen. sp. [9],0%
same,Culture,Cricetinae gen. sp. [10],0%
same,Culture,Cricetinae gen. sp. [11],0%
same,Culture,Cricetinae gen. sp. [12],0%
same,Culture,Cricetinae gen. sp. [13],43%
same,Culture,Cricetinae gen. sp. [14],14%
same,Culture,Cricetinae gen. sp. [15],71%
same,Culture,Cricetinae gen. sp. [16],57%
same,Culture,Cricetinae gen. sp. [17],14%
same,Culture,Cricetinae gen. sp. [18],0%
same,Culture,Cricetinae gen. sp. [19],0%
same,EC50,Cricetinae gen. sp. [20],500 pM
same,Culture,Cricetinae gen. sp. [21],0%
CC1=C(/C=C/C(C)=C/C=C/C(C)=C/C(=O)NCC(=O)O)C(C)(C)CCC1,Control,HEp-2 [22],67%
same,Control,HEp-2 [23],116%
same,Control,HEp-2 [24],13%
same,Control,HEp-2 [25],12%
same,Control,L1210 [26],70%
same,Control,L1210 [27],68%
same,Control,L1210 [28],19%
CCNC(=O)\C=C(C)/C=C/C=C(C)/C=C/C1=C(C)CCCC1(C)C,Control,HEp-2 [22],13%
same,Control,HEp-2 [23],59%
same,Control,HEp-2 [24],15%
same,Control,HEp-2 [25],10%
same,EC50,Cricetinae gen. sp. [29],300 pM
same,Control,L1210 [26],77%
same,Control,L1210 [27],84%
same,Control,L1210 [28],54%
